Source: PubChem (several laboratories)
Sampled rows, rich in hits. Any-hit rate of the full collection: about 1.5%.
PP5 primary: PP5 phosphatase inhibitors, primary screen, biochemical, fluorescence. purified PP5c, OMFP substrate fluorescence. inhibition, % at 6.7 µM. Serine/threonine-protein phosphatase 5 (Homo sapiens), P53041. 320,000 tested, 0.18% active;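 active = inhibition above the campaign's mean inhibition across all tested compounds plus 3 SD, cut at about 9.5% in these data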;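 note: 0% = DMSO only and 100% = 100 µM cantharidin control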
RBBP9 inh: human RBBP9 inhibitors, primary screen, biochemical, fluorescence polarization, FP-Rh probe, HTS; Serine hydrolase RBBP9 (Homo sapiens), O75884; recombinant RBBP9; inhibition, % at 7.94 µM; 220,000 tested, 0.2% active;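 active = inhibition above the campaign mean of all tested compounds plus 3 SD, cut at about 14% in these data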;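 note: plate controls were DMSO wells with RBBP9 for no effect and wells lacking RBBP9 protein for full effect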
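Controls: DMSO-treated enzyme wells and wells lacking RBBP9 | Material: RBBP9 protein | Technique: Fluorescence polarization | Replication: Single well per compound, no replicates | Buffer or medium: Tris-NaCl-Pluronic buffer, pH 8.0 | Timing: 30 min compound preincubation, 45 min probe labeling, 25 °C | Read-out basis: Percent inhibition from mP, scaled between DMSO and no-protein wells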
PP1 inh: PP1-alpha phosphatase inhibitors, primary screen, counter-screen for PP5 inhibitor project, biochemical, fluorescence, OMFP substrate, single point; AID 2235, 2010; inhibition, % at 6.7 µM; Serine/threonine-protein phosphatase PP1-alpha catalytic subunit (Homo sapiens), P62136; 320,000 tested, 0.9% active; purified PP1alpha;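 active = inhibition above the mean inhibition of all tested compounds plus 3 SD, computed separately for each screening campaign, cut at about 15% in these data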
PKD1 inh: inhibitors of human PKD1 kinase, biochemical, fluorescence polarization | PKD1 kinase fluorescence polarization assay | inhibition, % (no concentration beside the values) | Serine/threonine-protein kinase D1 (Homo sapiens), Q15139 | 200,000 tested, 0.056% active | AID 797, 2007; in the data active = inhibition above about 50%
Hsp70 act: Hsp70 transcriptional activators, primary screen, cell-based, HeLa, Hsp70 promoter luciferase, luminescence, 10 µM; HeLa Hsp70 promoter luciferase reporter; scaled: vehicle 0, proteasome-inhibitor control 100%; 200,000 tested, 0.04% active; activation, % at 10 µM;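 active = activation above the mean across all tested compounds plus 3 SD, cutoff set per campaign, cut at about 5.5% in these data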;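 note: 100% = MG132 at 30 µM as the positive control and 0% = DMSO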
p97 inhibitor: inhibitors of human p97 ATPase, primary screen, biochemical | Transitional endoplasmic reticulum ATPase (Homo sapiens), P55072 | recombinant p97 ATPase, Kinase-Glo ATP luminescence, 3 h | inhibition, % at 8 µM | 220,000 tested, 0.42% active; in the data active = inhibition above about 15%;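 note: 0% = DMSO vehicle and 100% = wells lacking enzyme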
Target sequence (P55072 whole entry, looked up): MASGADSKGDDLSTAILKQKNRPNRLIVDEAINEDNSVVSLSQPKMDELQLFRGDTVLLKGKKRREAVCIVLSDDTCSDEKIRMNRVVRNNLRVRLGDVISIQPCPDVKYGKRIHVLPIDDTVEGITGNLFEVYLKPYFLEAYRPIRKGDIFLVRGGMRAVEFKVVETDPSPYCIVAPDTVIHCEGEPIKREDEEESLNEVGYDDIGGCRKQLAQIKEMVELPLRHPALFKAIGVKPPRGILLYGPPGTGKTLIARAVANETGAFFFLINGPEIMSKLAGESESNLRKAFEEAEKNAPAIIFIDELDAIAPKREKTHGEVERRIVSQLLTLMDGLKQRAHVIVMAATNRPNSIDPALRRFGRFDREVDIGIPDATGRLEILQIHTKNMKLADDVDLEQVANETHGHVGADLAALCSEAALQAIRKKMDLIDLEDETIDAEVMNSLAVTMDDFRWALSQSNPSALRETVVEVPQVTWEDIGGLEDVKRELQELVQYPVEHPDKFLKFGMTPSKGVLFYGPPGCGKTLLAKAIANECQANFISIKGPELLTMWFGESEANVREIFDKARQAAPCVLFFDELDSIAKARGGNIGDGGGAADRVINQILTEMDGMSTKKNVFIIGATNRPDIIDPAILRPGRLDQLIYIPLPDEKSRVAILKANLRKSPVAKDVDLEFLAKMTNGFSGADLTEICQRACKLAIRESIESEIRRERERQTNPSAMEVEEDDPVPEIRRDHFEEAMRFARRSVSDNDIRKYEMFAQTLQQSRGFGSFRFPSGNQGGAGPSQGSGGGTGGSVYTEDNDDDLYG
PP1 confirm: PP1 phosphatase inhibitors, confirmation, biochemical, fluorescence, OMFP substrate, triplicate | 1,900 tested, 52% active | inhibition, % at 6.7 µM | shares compounds with PP1 inh | purified PP1alpha;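 active = mean PP1 inhibition above a set limit taken from the earlier primary screen, cut at about 15% in these data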
PP5 inh counter: PP5 phosphatase inhibition by PP1 hits, confirmation, counter-screen for PP1 inhibitor project, biochemical, fluorescence, triplicate; inhibition, % at 6.7 µM; purified PP5c, OMFP fluorescence; 1,900 tested, 4% active; shares compounds with PP1 inh;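 active = mean PP5 inhibition over triplicate wells above about 9.5% taken from the earlier PP1 screen, limit read from the data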
* marks the source's active call; other numbers are inactive results.

For O=C(c1ccco1)C(O)c1ccco1 (stereo unspecified) the results were PP5 primary 2.2 and PP1 inh -2.5.
`O=C(CCN1C(=O)c2ccccc2C1=O)CN1CCOCC1` gave PP5 primary 0.9, RBBP9 inh 2.7, PP1 inh -2.0, PKD1 inh -3.7, Hsp70 act -0.1 and p97 inhibitor 3.2.
Screening CCOC(=O)c1c(-c2ccc(-c3ccccc3)cc2)csc1NC(=O)C1C2CCC(O2)C1C(=O)O (stereo unspecified) returned PP5 primary 11.1*, RBBP9 inh -9.1, PP1 inh 22.2*, PKD1 inh 2.3, Hsp70 act 0.0, p97 inhibitor -2.1, PP1 confirm 14.9 and PP5 inh counter 3.1.
For CN(C)c1ccc(O)c2c1CC1CC3C(N(C)C)C(=O)C(C(N)=O)=C(O)[C@@]3(O)C(=O)C1=C2O (stereo partly specified) the results were PP5 primary 1.2 and PP1 inh 10.3.
Cc1ccc(S(=O)(=O)N(C)c2ccc(C(=O)NCC(c3ccco3)N(C)C)cc2)cc1 (stereo unspecified) was read as PP5 primary 0.2 and PP1 inh -1.9.
For O=c1cc(-c2ccccc2Cl)oc2c(NS(=O)(=O)c3ccccc3OC(F)(F)F)ccc(O)c12 the results were PP5 primary -0.5, PP1 inh 24.2*, PP1 confirm 6.6 and PP5 inh counter 0.3.
`COc1ccc(Cl)cc1C(=O)NNC(=O)COC(=O)CC(NC(C)=O)c1ccccc1` (stereo unspecified) gave PP5 primary 1.1 and PP1 inh -2.3.
`O=C(CCS(=O)(=O)c1ccccc1)Nc1ccccn1` gave PP5 primary -4.2 and PP1 inh 5.2.
`Cc1cc(C(=O)Cn2nc(C(=O)O)c3ccccc3c2=O)c(C)n1CCc1ccc(F)cc1` gave PP5 primary 2.5, RBBP9 inh -14.0, PP1 inh 23.7*, p97 inhibitor 5.3, PP1 confirm 22.5* and PP5 inh counter -2.5.
O=C(Cc1cc(=O)[nH][nH]1)N/N=C/C=C/c1ccccc1 was read as PP5 primary -1.6, RBBP9 inh 1.1, PP1 inh 19.2*, PKD1 inh -10.2, Hsp70 act 0.2, p97 inhibitor -2.6, PP1 confirm 9.3 and PP5 inh counter 0.6.
`Cc1cc(-c2csc(N)n2)c(C)n1CCc1ccccc1` gave PP5 primary -0.2, RBBP9 inh -4.1, PP1 inh 21.3*, PKD1 inh -9.8, Hsp70 act -0.3, p97 inhibitor 4.5, PP1 confirm 19.5* and PP5 inh counter -0.9.
